Data: ChEMBL document CHEMBL4334538, “Mitochondrial Impairment by Cyanine-Based Small Molecules Induces Apoptosis in Cancer Cells” (ACS Med Chem Lett, 2020)
Active and inactive are the calls of the source. The rule behind the calls is not given here.

How the values were obtained:
HeLa [1] = assay: Cytotoxicity against human HeLa cells assessed as cell killing after 24 hrs by MTT assay; type: functional, cell-based
HEK293 = assay: Cytotoxicity against HEK293 cells assessed as reduction in cell viability after 24 hrs by MTT assay; type: cell-based; details: Homo sapiens, HEK293, 24 h
[2] = Cytotoxicity against HEK293 cells assessed as cell viability at 5 uM after 24 hrs by MTT assay relative to control; type: cell-based; details: human, read-out: Activity
[3] = Drug uptake in mitochondria of human HeLa cells at 150 nM incubated for 20 mins by mito-tracker green dye based laser confocal microscopic analysis; type: ADME; details: 0.15 µM
Outline: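 HeLa cells exposed to compound at 150 nM for 20 min, mitochondria then stained with MitoTracker Green; colocalization by confocal laser scanning microscopy with intensity scatter plots and z-stack maximum projections.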

HeLa [4] = assay: Induction of mitochondrial damage in human HeLa cells assessed as opening of MPTP by measuring fold increase in fluorescence intensity at 800 nM after 24 hrs by Calcein AM/CoCl2 based confocal microscopic analysis relative to control; details: Mitochondria
Outline: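 HeLa cells treated 24 h, then loaded with Calcein AM plus CoCl2; live cells imaged by confocal microscopy and green fluorescence intensity quantified against untreated control.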

HeLa [5] = assay: Induction of morphological changes in mitochondria of human HeLa cells assessed as reduction in mitochondrial area at 500 nM after 3 hrs by laser confocal microscopic analysis relative to untreated control
Outline: (§1)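 Mitochondrial morphology: HeLa cells given 500 nM compound for 3 h, mitochondria visualized by confocal imaging (controls stained with MitoTracker Green); fragmentation scored and average mitochondrial area quantified against control.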

HeLa [6] = assay: Decrease in Bcl-2 expression in human HeLa cells assessed as fold change in fluorescent intensity at 900 nM after 24 hrs by Alexa fluor 488/DAPI-staining based confocal microscopic analysis relative to untreated control; type: functional
Outline: (§2)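 Immunofluorescence: HeLa cells treated 24 h, probed with Bcl-2, Bcl-xl or Bax primary antibodies and Alexa Fluor 488 secondary, nuclei counterstained with DAPI; confocal green intensity quantified relative to control.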

HeLa [7] = assay: Decrease in Bcl-xl expression in human HeLa cells assessed as fold change in fluorescent intensity at 900 nM after 24 hrs by Alexa fluor 488/DAPI-staining based confocal microscopic analysis relative to untreated control; type: functional; outline: as §2
HeLa [8] = assay: Increase in Bax expression in human HeLa cells assessed as fold change in fluorescent intensity at 900 nM after 24 hrs by Alexa fluor 488/DAPI-staining based confocal microscopic analysis relative to untreated control; type: functional; outline: as §2
HeLa [9] = assay: Decrease in Bcl-2 expression in human HeLa cells at 900 nM after 24 hrs by Western blot analysis relative to control; type: functional
Outline: (§3)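 Western blot of HeLa cellular proteins after 24 h compound treatment; Bcl-2, Bcl-xl and Bax bands quantified relative to control.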

HeLa [10] = assay: Decrease in Bcl-xl expression in human HeLa cells at 900 nM after 24 hrs by Western blot analysis relative to control; type: functional; outline: as §3
HeLa [11] = assay: Up regulation of Bax expression in human HeLa cells at 900 nM after 24 hrs by Western blot analysis relative to control; type: functional; outline: as §3
HeLa [12] = assay: Induction of ROS generation in human HeLa cells assessed as fold change in fluorescent intensity at 500 to 800 nM after 24 hrs by H2DCF-DA staining-based fluorescence microscopic analysis relative to untreated control; type: functional
Outline: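 ROS read-out: HeLa cells treated with compound, then incubated with H2DCFDA; green fluorescence imaged by fluorescence/confocal microscopy and intensity quantified versus control.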

HeLa [13] = assay: Induction of cell cycle arrest in human HeLa cells assessed as apoptotic cells at 900 nM after 24 hrs by RNase/PI-staining based flow cytometric analysis (reference value: 1.25%); type: functional
HeLa [14] = assay: Induction of cell cycle arrest in human HeLa cells assessed as accumulation of cells at G0/G1 phase at 900 nM after 24 hrs by RNase/PI-staining based flow cytometric analysis (reference value: 47.43%); type: functional
HeLa [15] = assay: Induction of cell cycle arrest in human HeLa cells assessed as accumulation of cells at S phase at 900 nM after 24 hrs by RNase/PI-staining based flow cytometric analysis (reference value: 13.83%); type: functional
HeLa [16] = assay: Induction of cell cycle arrest in human HeLa cells assessed as accumulation of cells at G2/M phase at 900 nM after 24 hrs by RNase/PI-staining based flow cytometric analysis (reference value: 33.91%); type: functional
HeLa [17] = assay: Induction of apoptosis in human HeLa cells assessed as viable cells at 900 nM after 24 hrs by APC-AnnexinV/7-AAD staining based flow cytometric analysis (reference value: 96.4%); type: functional; details: read-out: Activity
Outline: (§4)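 After 24 h treatment, HeLa cells stained with APC-Annexin V (phosphatidylserine) and 7-AAD (nuclear DNA of necrotic cells), then sorted by flow cytometry into viable, early, late apoptotic and necrotic populations.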

HeLa [18] = assay: Induction of apoptosis in human HeLa cells assessed as early apoptotic cells at 900 nM after 24 hrs by APC-AnnexinV/7-AAD staining based flow cytometric analysis (reference value: 0.2%); type: functional; outline: as §4
HeLa [19] = assay: Induction of apoptosis in human HeLa cells assessed as late apoptotic cells at 900 nM after 24 hrs by APC-AnnexinV/7-AAD staining based flow cytometric analysis (reference value: 2.3%); type: functional; outline: as §4
HeLa [20] = assay: Induction of apoptosis in human HeLa cells assessed as necrotic cells at 900 nM after 24 hrs by APC-AnnexinV/7-AAD staining based flow cytometric analysis (reference value: 1.1%); type: functional; outline: as §4
HeLa [21] = assay: Induction of morphological changes in mitochondria of human HeLa cells assessed as mitochondrial fragmentation at 500 nM after 3 hrs by mito-tracker green dye based laser confocal microscopic analysis; outline: as §1
HeLa [22] = assay: Induction of apoptosis in human HeLa cells assessed as reduction in caspase-3 expression at 900 nM after 24 hrs by Western blot analysis relative to control; type: functional
Outline: (§5)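 HeLa cells incubated 24 h with compound; whole-cell proteins run on gel electrophoresis and blotted for pro-caspase-3 and pro-caspase-9.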

HeLa [23] = assay: Induction of apoptosis in human HeLa cells assessed as reduction in caspase-9 expression at 900 nM after 24 hrs by Western blot analysis relative to control; type: functional; outline: as §5
HeLa [24] = assay: Cytotoxicity against human HeLa cells assessed as cell death at 10 uM after 24 hrs by MTT assay; type: functional, cell-based
HeLa [25] = assay: Cytotoxicity against human HeLa cells assessed as cell viability at 10 uM after 24 hrs by MTT assay relative to control; type: functional; details: read-out: Activity
HeLa [26] = assay: Cytotoxicity against human HeLa cells assessed as reduction in cell viability after 24 hrs by MTT assay

In the case of `COc1cc(-c2c(OC)cccc2OC)[nH]c1/C=C/C1=[N+](C)c2ccccc2C1(C)C`, the IC50 (HeLa [1]) is reported as 0.92 to 4.47 µM and the inhibition (HeLa [1]) is reported as “Dose-dependent effect”.
For `COc1ccc2[nH]c(-c3cc(OC)c(/C=C/C4=[N+](C)c5ccccc5C4(C)C)[nH]3)cc2c1.[I-]`, the IC50 (HeLa [1]) was 0.92 µM, the inhibition (HeLa [1]) was “Dose-dependent effect” and the IC50 (HEK293) was 2.61 µM. For the same compound, the viability at 24 h, 5 µM [2] was 25%, the Drug uptake [3] was “Active” and the fold change (FC) (HeLa [4]) was 3.9. The fold change (FC) (HeLa [5]) was 2.6, the “fold change (FC)” value (HeLa [6]) was 5.7 and the “fold change (FC)” value (HeLa [7]) was 8.4. For the same compound, the “fold change (FC)” value (HeLa [8]) was 2.4, the “fold change (FC)” value (HeLa [9]) was 9.3 and the “fold change (FC)” value (HeLa [10]) was 5.6. The “fold change (FC)” value (HeLa [11]) was 4.1, the “fold change (FC)” value (HeLa [12]) was 22.4 and the Activity (HeLa [13]) was 3.47%. It also gave an Activity (HeLa [14]) of 63.94%, an Activity (HeLa [15]) of 13.52% and an Activity (HeLa [16]) of 15%. The viability at 0.9 µM (HeLa [17]) was 0.3%, the Activity (HeLa [18]) was 0% and the Activity (HeLa [19]) was 98.7%. The Activity (HeLa [20]) was 1%, the Activity (HeLa [21]) was “Active” and the “fold change (FC)” value (HeLa [22]) was 3.7. The “fold change (FC)” value (HeLa [23]) was 2.
In the case of `COc1cc(-c2ccc3c(c2)OCO3)[nH]c1/C=C/C1=[N+](C)c2ccccc2C1(C)C`, the IC50 (HeLa [1]) is reported as 0.92 to 4.47 µM and the inhibition (HeLa [1]) is reported as “Dose-dependent effect”.
In the case of `COc1cc(OC)cc(-c2cc(OC)c(/C=C/C3=[N+](C)c4ccccc4C3(C)C)[nH]2)c1`, the IC50 (HeLa [1]) is reported as 0.92 to 4.47 µM and the inhibition (HeLa [1]) is reported as “Dose-dependent effect”.
For `CCc1c2c(nc3ccc(O)cc13)-c1cc3c(c(=O)n1C2)COC(=O)[C@]3(O)CC`, the Activity (HeLa [24]) was “inactive”.
For `CC(=O)O[C@H]1C(=O)[C@@]2(C)[C@H]([C@H](OC(=O)c3ccccc3)[C@]3(O)C[C@H](OC(=O)[C@H](O)[C@@H](NC(=O)c4ccccc4)c4ccccc4)C(C)=C1C3(C)C)[C@]1(OC(C)=O)CO[C@@H]1C[C@@H]2O` [PACLITAXEL], the viability at 10 µM (HeLa [25]) was 68.7%.
With `COc1cc(-c2cccs2)[nH]c1/C=C/C1=[N+](C)c2ccccc2C1(C)C` the IC50 (HeLa [1]) was 0.92 to 4.47 µM and the inhibition (HeLa [1]) was “Dose-dependent effect”.
For `COc1cc(-c2ccco2)[nH]c1/C=C/C1=[N+](C)c2ccccc2C1(C)C`, the IC50 (HeLa [1]) was 0.92 to 4.47 µM and the inhibition (HeLa [1]) was “Dose-dependent effect”.
With `COc1cccc2c1C(=O)c1c(O)c3c(c(O)c1C2=O)C[C@@](O)(C(=O)CO)C[C@@H]3O[C@H]1C[C@H](N)[C@H](O)[C@H](C)O1` [DOXORUBICIN] the IC50 (HeLa [26]) was 2 µM.
For `COc1cc(-c2ccccc2)[nH]c1/C=C/C1=[N+](C)c2ccccc2C1(C)C`, the IC50 (HeLa [1]) was 0.92 to 4.47 µM and the inhibition (HeLa [1]) was “Dose-dependent effect”.
For `COc1cc(-c2cc3ccccc3[nH]2)[nH]c1/C=C/C1=[N+](C)c2ccccc2C1(C)C.[I-]`, the IC50 (HeLa [1]) was 0.97 µM, the inhibition (HeLa [1]) was “Dose-dependent effect” and the IC50 (HEK293) was 2.56 µM. The viability at 24 h, 5 µM [2] was 24%, the Drug uptake [3] was “Active” and the fold change (FC) (HeLa [4]) was 3.6. For the same compound, the fold change (FC) (HeLa [5]) was 3.4, the “fold change (FC)” value (HeLa [6]) was 8.5 and the “fold change (FC)” value (HeLa [7]) was 10.1. The “fold change (FC)” value (HeLa [8]) was 2.1, the “fold change (FC)” value (HeLa [9]) was 6.4 and the “fold change (FC)” value (HeLa [10]) was 4. The “fold change (FC)” value (HeLa [11]) was 3.6, the “fold change (FC)” value (HeLa [12]) was 16.1 and the Activity (HeLa [13]) was 4.68%. The Activity (HeLa [14]) was 67.96%, the Activity (HeLa [15]) was 6.42% and the Activity (HeLa [16]) was 16.79%. For the same compound, the viability at 0.9 µM (HeLa [17]) was 0.1%, the Activity (HeLa [18]) was 0% and the Activity (HeLa [19]) was 99.5%. The Activity (HeLa [20]) was 0.4%, the Activity (HeLa [21]) was “Active” and the “fold change (FC)” value (HeLa [22]) was 3.5. The “fold change (FC)” value (HeLa [23]) was 1.9.
In the case of `COc1cc(-c2ccc[nH]2)[nH]c1/C=C/C1=[N+](C)c2ccccc2C1(C)C`, the IC50 (HeLa [1]) is reported as 0.92 to 4.47 µM and the inhibition (HeLa [1]) is reported as “Dose-dependent effect”.
For `COc1ccc(OC)c(-c2cc(OC)c(/C=C/C3=[N+](C)c4ccccc4C3(C)C)[nH]2)c1`, the IC50 (HeLa [1]) was 0.92 to 4.47 µM and the inhibition (HeLa [1]) was “Dose-dependent effect”.
With `COc1ccc(-c2cc(OC)c(/C=C/C3=[N+](C)c4ccccc4C3(C)C)[nH]2)c(OC)c1` the IC50 (HeLa [1]) was 0.92 to 4.47 µM and the inhibition (HeLa [1]) was “Dose-dependent effect”.
For `COC1=CC(c2cc3ccccc3[nH]2)=N/C1=C\c1[nH]c(C)cc1C` [OBATOCLAX], the viability at 10 µM (HeLa [25]) was 70.3%.
With `COc1ccc(-c2cc(OC)c(/C=C/C3=[N+](C)c4ccccc4C3(C)C)[nH]2)cc1OC` the IC50 (HeLa [1]) was 0.92 to 4.47 µM and the inhibition (HeLa [1]) was “Dose-dependent effect”.
With `COc1cc(-c2cc3ccccc3s2)[nH]c1/C=C/C1=[N+](C)c2ccccc2C1(C)C` the IC50 (HeLa [1]) was 0.92 to 4.47 µM and the inhibition (HeLa [1]) was “Dose-dependent effect”.
With `COc1cc(-c2cc3ccccc3o2)[nH]c1/C=C/C1=[N+](C)c2ccccc2C1(C)C` the IC50 (HeLa [1]) was 0.92 to 4.47 µM and the inhibition (HeLa [1]) was “Dose-dependent effect”.
With `COc1cc(-c2cccc(OC)c2OC)[nH]c1/C=C/C1=[N+](C)c2ccccc2C1(C)C` the IC50 (HeLa [1]) was 0.92 to 4.47 µM and the inhibition (HeLa [1]) was “Dose-dependent effect”.
For `COc1cc(-c2ccc3ccccc3c2)[nH]c1/C=C/C1=[N+](C)c2ccccc2C1(C)C`, the IC50 (HeLa [1]) was 0.92 to 4.47 µM and the inhibition (HeLa [1]) was “Dose-dependent effect”.
